Results as given in ChEMBL document CHEMBL6115024 (J Med Chem, 2025).
Calls of active or inactive are those of the source. The calls are words filed in the database; no cut-off is given here.

Tests used:
Albumin = Albumin (Homo sapiens, UniProt P02768); assay: Binding affinity to CM5-chip immobilized human serum albumin assessed as fold change in equilibrium association constant by SPR analysis relative to semaglutide
[1] = target: T1, Glucagon-like peptide 1 receptor (Homo sapiens, UniProt P43220); assay: Agonist activity at GLP-1 receptor (unknown origin) overexpressed in CHO-K1 cells assessed as cAMP production incubated for 30 mins in presence of HSA by HitHunter cAMP assay; type: functional, cell-based
T1 sequence (P43220 whole entry): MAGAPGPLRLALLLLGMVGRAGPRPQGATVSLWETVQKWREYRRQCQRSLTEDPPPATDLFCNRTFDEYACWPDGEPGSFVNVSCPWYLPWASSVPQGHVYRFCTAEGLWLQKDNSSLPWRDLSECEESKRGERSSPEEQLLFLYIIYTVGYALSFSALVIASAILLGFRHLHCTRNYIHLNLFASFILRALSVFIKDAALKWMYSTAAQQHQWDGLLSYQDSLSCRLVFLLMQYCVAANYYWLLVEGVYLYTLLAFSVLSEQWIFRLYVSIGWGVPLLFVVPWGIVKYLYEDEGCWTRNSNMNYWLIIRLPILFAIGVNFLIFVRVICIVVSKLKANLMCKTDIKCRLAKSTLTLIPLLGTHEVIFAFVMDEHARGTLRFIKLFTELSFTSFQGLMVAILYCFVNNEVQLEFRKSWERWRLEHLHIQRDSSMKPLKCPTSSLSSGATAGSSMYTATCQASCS

[2] = target: T1, Glucagon-like peptide 1 receptor; assay: Agonist activity at GLP-1 receptor (unknown origin) overexpressed in CHO-K1 cells assessed as cAMP production incubated for 30 mins by HitHunter cAMP assay; type: functional, cell-based
Mus musculus [3] = assay: Inhibition of fatty liver in GAN-DIO-NASH C57BL/6JNarl mouse assessed as improvement in liver health at 30 nmol/kg, sc qd for 70 days; type: functional, organism-based; conditions: time 70.0 day
Method in brief: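 Male GAN-DIO-NASH mice on GAN diet dosed daily with PBS or 5–30 nmol/kg for 10 weeks; body weight, fat mass and ALT on days 0 and 70, liver H&E at 20×, liver triglycerides post-treatment; mean ± SEM, ANOVA or Student's t test.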

Mus musculus [4] = assay: Induction of glycemic control in diet-induced obese C57BL/6 mouse assessed as reduction in fat mass at 3 to 100 nmol/kg, sc treated for 40 days administered on every 4 days; type: functional, organism-based; conditions: dose 3-100 nmol/kg, time 40.0 day
Method in brief: (§1)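 Male C57BL/6 mice fed 45% kcal fat diet from 6 to 18–20 weeks old, kept on diet, given sc PBS (100 μL) or 3–100 nmol/kg every 4 days for 40 days; glucose monitored; body weight, composition, blood chemistry and H&E histology of fixed liver and iWAT assessed post-treatment.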

Mus musculus [5] = assay: Induction of glycemic control in db/db mouse assessed as reduction in blood glucose level at 30 nmol/kg, sc measured after 48 hrs; type: functional, organism-based
Mus musculus [6] = assay: Induction of glycemic control in db/db mouse assessed as reduction in polydipsia at 10 to 30 nmol/kg, sc treated for 8 weeks administered on every 2 days; type: functional, organism-based; conditions: dose 10-30 nmol/kg
Method in brief: (§2)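 db/db mice dosed sc with PBS or 10 or 30 nmol/kg every 2 days for 8 weeks; body weight, food and water intake recorded every 2 days; on day 59 heart, liver, iWAT and BAT excised and weighed; mean ± SEM, ANOVA with multiple comparisons.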

Mus musculus [7] = assay: Induction of glycemic control in db/db mouse assessed as reduction in blood glucose level at 1 to 100 nmol/kg, sc measured upto 120 hrs; type: functional, organism-based
Method in brief: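 db/db mice, three per dose group, got a single sc dose of 1, 3, 10, 30 or 100 nmol/kg, with a PBS control. Blood glucose was measured before dosing and at multiple time points after. EC50 was derived from the dose–response profiles by nonlinear regression. Mean ± SEM.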

Mus musculus [8] = assay: Induction of glycemic control in db/db mouse assessed as reduction in proportion of iWAT weight to total body weight at 10 to 30 nmol/kg, sc treated for 8 weeks administered on every 2 days; type: functional, organism-based; conditions: dose 10-30 nmol/kg; method in brief: as §2
Mus musculus [9] = assay: Induction of glycemic control in diet-induced obese C57BL/6 mouse assessed as increase in proportion of small adipocytes at 3 to 100 nmol/kg, sc treated for 40 days administered on every 4 days by H and E staining based analysis; type: functional, organism-based; conditions: dose 3-100 nmol/kg, time 40.0 day; method in brief: as §1
Mus musculus [10] = assay: Induction of glycemic control in db/db mouse assessed as reduction in large lipid droplets in liver at 10 to 30 nmol/kg, sc treated for 8 weeks administered on every 2 days by H and E staining based analysis; type: functional, organism-based; conditions: dose 10-30 nmol/kg
Method in brief: (§3)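 After 8 weeks of sc dosing (10 or 30 nmol/kg every 2 days) of db/db mice, liver and iWAT fixed in 4% paraformaldehyde, paraffin-embedded, sectioned and H&E stained; adipocyte area and diameter distributions and liver steatosis, hypertrophy, ballooning scored.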

Mus musculus [11] = assay: Induction of glycemic control in diet-induced obese C57BL/6 mouse assessed as decrease in total cholesterol level at 100 nmol/kg, sc treated for 40 days administered on every 4 days; type: functional, organism-based; conditions: time 40.0 day; method in brief: as §1
Mus musculus [12] = assay: Induction of glycemic control in diet-induced obese C57BL/6 mouse assessed as reduction in blood glucose level at 30 nmol/kg, sc treated for 40 days administered on every 4 days relative to control; type: functional, organism-based; conditions: time 40.0 day
Pancreatic islet = assay: Induction of insulin secretion in C57BL6/J mouse pancreatic islet at 10 to 100 nM incubated for 24 hrs in presence of 2.5 mM glucose by ELISA; type: functional, cell-based; conditions: dose 10-100 nM
Mus musculus [13] = assay: Induction of glycemic control in db/db mouse assessed as reduction in polyphagia at 10 to 30 nmol/kg, sc treated for 8 weeks administered on every 2 days; type: functional, organism-based; conditions: dose 10-30 nmol/kg; method in brief: as §2
Mus musculus [14] = assay: Blood glucose lowering effect in db/db mouse assessed as blood glucose level at 30 nmol/kg, sc treated for 8 weeks administered on every 2 days (reference value: 17 to 30 mmol/L); type: functional
Mus musculus [15] = assay: Effect on heart weight in db/db mouse at 10 to 30 nmol/kg, sc treated for 8 weeks administered on every 2 days; type: functional, organism-based; conditions: dose 10-30 nmol/kg; method in brief: as §2
Mus musculus [16] = assay: Effect on liver weight in db/db mouse at 10 to 30 nmol/kg, sc treated for 8 weeks administered on every 2 days; type: functional, organism-based; conditions: dose 10-30 nmol/kg; method in brief: as §2
Mus musculus [17] = assay: Induction of glycemic control in db/db mouse assessed as reduction in […] in liver at 10 to 30 nmol/kg, sc treated for 8 weeks administered on every 2 days by H and E staining based analysis; type: functional, organism-based; conditions: dose 10-30 nmol/kg
Mus musculus [18] = assay: Induction of glycemic control in db/db mouse assessed as reduction in blood glucose level administered subcutaneously measured upto 120 hrs; type: functional, organism-based; conditions: dose 1-100 nmol/kg, route sc
Mus musculus [19] = assay: Effect on ALT level in diet-induced obese C57BL/6 mouse at 3 to 100 nmol/kg, sc treated for 40 days administered on every 4 days; type: functional, organism-based; conditions: dose 3-100 nmol/kg, time 40.0 day
Mus musculus [20] = assay: Induction of glycemic control in db/db mouse assessed as reduction in hepatocyte ballooning at 10 to 30 nmol/kg, sc treated for 8 weeks administered on every 2 days by H and E staining based analysis; type: functional, organism-based; conditions: dose 10-30 nmol/kg; method in brief: as §3
Mus musculus [21] = assay: Induction of glycemic control in db/db mouse assessed as reduction in microvesicular steatosis in liver at 10 to 30 nmol/kg, sc treated for 8 weeks administered on every 2 days by H and E staining based analysis; type: functional, organism-based; conditions: dose 10-30 nmol/kg; method in brief: as §3
Mus musculus [22] = assay: Induction of glycemic control in diet-induced obese C57BL/6 mouse assessed as increase in lean mass at 3 to 100 nmol/kg, sc treated for 40 days administered on every 4 days; type: functional, organism-based; conditions: dose 3-100 nmol/kg, time 40.0 day; method in brief: as §1
Mus musculus [23] = assay: Effect on brown adipose tissue weight in db/db mouse at 10 to 30 nmol/kg, sc treated for 8 weeks administered on every 2 days; type: functional, organism-based; conditions: dose 10-30 nmol/kg; method in brief: as §2
Mus musculus [24] = assay: Induction of glycemic control in db/db mouse assessed as reduction in macrovesicular steatosis in liver at 10 to 30 nmol/kg, sc treated for 8 weeks administered on every 2 days by H and E staining based analysis; type: functional, organism-based; conditions: dose 10-30 nmol/kg; method in brief: as §3
Mus musculus [25] = assay: Induction of glycemic control in diet-induced obese C57BL/6 mouse assessed as decrease in proportion of large adipocytes at 3 to 100 nmol/kg, sc treated for 40 days administered on every 4 days by H and E staining based analysis; type: functional, organism-based; conditions: dose 3-100 nmol/kg, time 40.0 day; method in brief: as §1

Chain of Albumin (P02768 whole entry): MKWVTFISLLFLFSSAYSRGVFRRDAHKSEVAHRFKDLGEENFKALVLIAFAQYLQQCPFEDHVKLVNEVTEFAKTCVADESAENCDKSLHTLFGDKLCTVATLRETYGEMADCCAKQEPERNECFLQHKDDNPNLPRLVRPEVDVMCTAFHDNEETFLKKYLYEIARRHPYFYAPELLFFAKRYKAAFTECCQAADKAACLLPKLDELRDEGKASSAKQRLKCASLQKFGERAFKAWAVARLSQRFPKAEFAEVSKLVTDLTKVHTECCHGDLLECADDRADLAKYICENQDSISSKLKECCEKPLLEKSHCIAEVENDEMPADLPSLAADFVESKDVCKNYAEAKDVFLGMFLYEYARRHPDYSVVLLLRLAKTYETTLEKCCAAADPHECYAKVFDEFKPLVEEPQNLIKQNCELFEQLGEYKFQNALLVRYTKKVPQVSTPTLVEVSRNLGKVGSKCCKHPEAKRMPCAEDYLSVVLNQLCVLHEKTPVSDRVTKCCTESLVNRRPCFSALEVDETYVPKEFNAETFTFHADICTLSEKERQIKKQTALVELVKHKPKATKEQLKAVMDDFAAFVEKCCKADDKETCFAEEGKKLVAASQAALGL

`CCCCCCCCCCCCCCCC(=O)N[C@@H](CCC(=O)NCCCC[C@H](NC(=O)CCOCCOCCOCCOCCNC(=O)CCc1cn(CC(=O)N[C@@H](CCC(=O)NCCCC[C@H](NC(=O)[C@H](C)NC(=O)[C@H](C)NC(=O)[C@H](CCC(N)=O)NC(=O)CNC(=O)[C@H](CCC(=O)O)NC(=O)[C@H](CC(C)C)NC(=O)[C@H](Cc2ccc(O)cc2)NC(=O)[C@H](CO)NC(=O)[C@H](CO)NC(=O)[C@@H](NC(=O)[C@H](CC(=O)O)NC(=O)[C@H](CO)NC(=O)[C@@H](NC(=O)[C@H](Cc2ccccc2)NC(=O)[C@@H](NC(=O)CNC(=O)[C@H](CCC(=O)O)NC(=O)[C@H](C)NC(=O)[C@@H](N)Cc2cnc[nH]2)[C@@H](C)O)[C@@H](C)O)C(C)C)C(=O)N[C@@H](CCC(=O)O)C(=O)N[C@@H](Cc2ccccc2)C(=O)N[C@H](C(=O)N[C@@H](C)C(=O)N[C@@H](Cc2c[nH]c3ccccc23)C(=O)N[C@@H](CC(C)C)C(=O)N[C@H](C(=O)N[C@@H](CCCNC(=N)N)C(=O)NCC(=O)N[C@@H](CCCNC(=N)N)C(=O)NCC(=O)O)C(C)C)[C@@H](C)CC)C(=O)O)nn1)C(=O)NCCOCCOCCOCCOCCC(=O)N[C@@H](CCCCNC(=O)CC[C@H](NC(=O)CCCCCCCCCCCCCCC)C(=O)O)C(=O)OC)C(=O)O` was tested, and the “fold change (FC)” value (Albumin) was 8.
`CCCCCCCCCCCCCCCC(=O)N[C@@H](CCC(=O)NCCCC[C@@H](NC(=O)CCOCCOCCOCCOCCNC(=O)CCc1cn(CC(=O)N[C@@H](CCC(=O)NCCCC[C@H](NC(=O)[C@H](C)NC(=O)[C@H](C)NC(=O)[C@H](CCC(N)=O)NC(=O)CNC(=O)[C@H](CCC(=O)O)NC(=O)[C@H](CC(C)C)NC(=O)[C@H](Cc2ccc(O)cc2)NC(=O)[C@H](CO)NC(=O)[C@H](CO)NC(=O)[C@@H](NC(=O)[C@H](CC(=O)O)NC(=O)[C@H](CO)NC(=O)[C@@H](NC(=O)[C@H](Cc2ccccc2)NC(=O)[C@@H](NC(=O)CNC(=O)[C@H](CCC(=O)O)NC(=O)C(C)(C)NC(=O)[C@@H](N)Cc2cnc[nH]2)[C@@H](C)O)[C@@H](C)O)C(C)C)C(=O)N[C@@H](CCC(=O)O)C(=O)N[C@@H](Cc2ccccc2)C(=O)N[C@H](C(=O)N[C@@H](C)C(=O)N[C@@H](Cc2c[nH]c3ccccc23)C(=O)N[C@@H](CC(C)C)C(=O)N[C@H](C(=O)N[C@@H](CCCNC(=N)N)C(=O)NCC(=O)N[C@@H](CCCNC(=N)N)C(=O)NCC(=O)O)C(C)C)[C@@H](C)CC)C(=O)O)nn1)C(=O)NCCOCCOCCOCCOCCC(=O)N[C@H](CCCCNC(=O)CC[C@@H](NC(=O)CCCCCCCCCCCCCCCCC(=O)O)C(=O)O)C(=O)O)C(=O)O` was tested, and the EC50 [1] was 43.3 nM and the EC50 [2] was 0.92 nM.
In the case of `CC[C@H](C)[C@H](NC(=O)[C@H](Cc1ccccc1)NC(=O)[C@H](CCC(=O)O)NC(=O)[C@H](CCCCNC(=O)COCCOCCNC(=O)COCCOCCNC(=O)CC[C@H](NC(=O)CCCCCCCCCCCCCCCCC(=O)O)C(=O)O)NC(=O)[C@H](C)NC(=O)[C@H](C)NC(=O)[C@H](CCC(N)=O)NC(=O)CNC(=O)[C@H](CCC(=O)O)NC(=O)[C@H](CC(C)C)NC(=O)[C@H](Cc1ccc(O)cc1)NC(=O)[C@H](CO)NC(=O)[C@H](CO)NC(=O)[C@@H](NC(=O)[C@H](CC(=O)O)NC(=O)[C@H](CO)NC(=O)[C@@H](NC(=O)[C@H](Cc1ccccc1)NC(=O)[C@@H](NC(=O)CNC(=O)[C@H](CCC(=O)O)NC(=O)C(C)(C)NC(=O)[C@@H](N)Cc1cnc[nH]1)[C@@H](C)O)[C@@H](C)O)C(C)C)C(=O)N[C@@H](C)C(=O)N[C@@H](Cc1c[nH]c2ccccc12)C(=O)N[C@@H](CC(C)C)C(=O)N[C@H](C(=O)N[C@@H](CCCNC(=N)N)C(=O)NCC(=O)N[C@@H](CCCNC(=N)N)C(=O)NCC(=O)O)C(C)C`, the inhibition (Mus musculus [3]) is reported as “Active”, the Activity (Mus musculus [4]) is reported as “inactive” and the Activity (Mus musculus [5]) is reported as “inactive”. For the same molecule, the Activity (Mus musculus [6]) was “Active”, the EC50 (Mus musculus [7]) was 9.24 nM and the Activity (Mus musculus [8]) was “Active”. For the same molecule, the Activity (Mus musculus [9]) was “inactive”, the Activity (Mus musculus [10]) was “Active” and the Activity (Mus musculus [11]) was “Active”. For the same molecule, the Activity (Mus musculus [12]) was “inactive”, the Activity (Pancreatic islet) was “inactive” and the Activity (Mus musculus [13]) was “Active”. The Activity (Mus musculus [14]) was 17.7 mmol/L, the Activity (Mus musculus [15]) was “No effect” and the Activity (Mus musculus [16]) was “No effect”. The Activity (Mus musculus [17]) was “Active”, the Activity (Mus musculus [18]) was “Dose-dependent-effect” and the Activity (Mus musculus [19]) was “No effect”. For the same molecule, the Activity (Mus musculus [20]) was “Active”, the Activity (Mus musculus [21]) was “Active” and the Activity (Mus musculus [22]) was “inactive”. For the same molecule, the Activity (Mus musculus [23]) was “No effect”, the Activity (Mus musculus [24]) was “Active” and the Activity (Mus musculus [25]) was “inactive”.
